Experimental findings from ChEMBL document CHEMBL1127051, “Vanilloids. 1. Analogs of capsaicin with antinociceptive and antiinflammatory activity” (J Med Chem, 1993) are described below.

Series [1] relates to Rattus norvegicus. Description: Percentage analgesia by rat hot plate test after oral administration at 300 mg/kg. It counts as functional. In outline: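 Rats fasted 18 h, prescreened on a 55 ± 0.5 °C hot plate (latency <12 s, else lowest <30 s) to set the 0 h value. Groups of 8 dosed orally in sesame oil (1 mL/200 g); latency read at 1.5, 3, 5 h (24 h if persisting). %analgesia = [(LT(t) − LT(0))/(60 − LT(0))]×100, taken at the time of maximal latency.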

Series [2] concerns Mus musculus. Description: Latency time measured by mouse hot plate test after subcutaneous administration at 200 mg/kg. Further details: unit: s. It counts as functional. In outline: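 Male CF-1 mice, 8 per group, given test agent sc in 0.2 mL ethanol/Tween-80/saline (10/10/80); dose 0.68 mmol (200 mg/kg for capsaicin). Placed on copper surface held at 55 ± 0.5 °C. Paw-response latency (s) reported as group mean ± SD; pretest latency ~5 s.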
A general note: Hot-plate and tail-flick tests time the reaction to a heat stimulus.

Series [3] is described as follows: Acute toxicity after intraperitoneal dose at 15 mg/kg in mice. The format is organism-based. Further details: dose 15 mg/kg, route intraperitoneal. Conditions: mouse, in vivo, ip, read-out: Lethality. The method, boiled down: (§1)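 Single intraperitoneal dose at the listed mg/kg; acute toxicity scored as % lethality = number of deaths / number of animals dosed, 7–10 animals per group.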

The test system of series [4] is Mus musculus. As to the kind of experiment: Percentage inhibition in mouse by using Croton oil-inflamed mouse ear test (topical dosing). It counts as functional. Further details: concentration or dose not given beside the values. The method, boiled down: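 Male Cox ICR mice (25–35 g), 10 per group. Left ear given 25 μL of 1% compound in ethanol, repeated ~17 h later; 1 h after that, both ears given 25 μL 2% croton oil. After 4 h, 5 mm ear punches weighed. % inhibition = [(C − T1)/C]×100, using left-minus-right weight differences versus vehicle controls.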

Series [5] in a line: Acute toxicity after intraperitoneal dose at 50 mg/kg in mice. The format is organism-based. Further details: dose 50 mg/kg, route intraperitoneal. The settings on record: mouse, in vivo, ip, read-out: Lethality. The method, boiled down: as §1
The species named for series [6] is Mus musculus. As to the kind of experiment: Ratio of the number of responders to the number of animals tested; 4/8. The format is functional.
Series [7] is filed under the species Mus musculus. As to the kind of experiment: Ratio of the number of responders to the number of animals tested; 0/8. The format is functional.
The nature of series [8]: Acute toxicity after intraperitoneal dose at 200 mg/kg in mice. Further details: dose 200 mg/kg, route intraperitoneal. The settings on record: mouse, in vivo, ip, read-out: Lethality. The format is organism-based. In outline: as §1
The species named for series [9] is Mus musculus. As to the kind of experiment: Ratio of the number of responders to the number of animals tested; 7/8. The format is functional.
For series [10], the species on record is Mus musculus. Description: Ratio of the number of responders to the number of animals tested; 6/6. It counts as functional.
Series [11] can be described thus: Acute toxicity after intraperitoneal dose at 100 mg/kg in mice. The settings on record: mouse, in vivo, ip, read-out: Lethality. It counts as organism-based. Further details: dose 100 mg/kg, route intraperitoneal. The method, boiled down: as §1
For series [12], the species on record is Mus musculus. As to the kind of experiment: Ratio of the number of responders to the number of animals tested; 2/8. It counts as functional.

Turning to `CCCCCCCC/C=C\CCCCCCCNC(=O)Cc1ccc(O)c(OC)c1`, in series [1], the Analgesia came to 66%.
The Inhibition is the change of the read-out against control, counted positive when it falls. Take `CCCCCCCCCCNC(=O)Cc1ccc(O)c(OC)c1`: the Latency in series [2] is reported as 5.3. For the same compound, the mortality in series [3] was found to be 100%. Further, in series [4], the Inhibition came to 58.1%.
In turn, `CCCCCCCCCC(=O)CCCCCCCC(=O)NCc1ccc(O)c(OC)c1` displayed a Latency in series [2] of 11.2.
`COc1cc(CNC(=O)CCCCCCc2ccccc2)ccc1O`: in series [1], the Analgesia is reported as 1%. Moreover, the Latency in [2] was found to be 6.8. The mortality in series [5] came out at 60%. Moreover, the Inhibition in series [4] was found to be 46.2%.
`CCCCCC(=O)NCc1ccc(O)c(OC)c1`: the Latency in [2] amounted to 16.8. Moreover, the mortality in series [5] stood at 60%. Further, in series [6], the Response stood at 4. Further, in series [4], the Inhibition is reported as 33.6%.
Turning to `CCCCCCC/C=C/CCCCCCCCC(=O)NCc1ccc(O)c(OC)c1`, in [7], the Response was found to be 0. Also, in series [8], the mortality is 60%. The compound further registered an Analgesia in series [1] of 37%. Also, in [2], the Latency is given as 7.1. In series [4], the Inhibition came out at 10.9%.
Consider `CCCCCCCCCCC(=O)NCc1ccc(O)c(OC)c1`, for which the Latency in series [2] came to 47.7. Further, the mortality in [5] was 80%. For the same compound, the Response in series [9] is 7. Moreover, in series [4], the Inhibition was found to be 29.6%.
Compound `COc1cc(CNC(=O)CCCCCc2ccccc2)ccc1O` registered a Latency in series [2] of 6.2. In addition, in [5], the mortality came to 70%. In addition, the Inhibition in series [4] turned out to be 57.6%.
In [1], `CCCCC/C=C\C/C=C\CCCCCCCCNC(=O)Cc1ccc(O)c(OC)c1` displayed an Analgesia of 89%.
For the compound `CCCC/C=C\CCCCCCCCNC(=O)Cc1ccc(O)c(OC)c1`, the Analgesia in series [1] came to 74%.
Still for that read-out and setting: next, `CCCC/C=C/CCCCCCCC(=O)NCc1ccc(O)c(OC)c1`: 22%.
Regarding `C#CCCCCCCCCC(=O)NCc1ccc(O)c(OC)c1`, the Analgesia in series [1] stood at 15%. The Latency in series [2] was determined as 17.1. For the same compound, the mortality in series [5] was found to be 90%. The Inhibition in [4] came out at 36.4%.
Consider `CCCCCCC/C=C\CCCCCCCCCC(=O)NCc1ccc(O)c(OC)c1`, for which the mortality in [8] worked out at 40%. In series [1], the Analgesia is 43%. The same compound came in with a Latency in [2] of 35.7. Besides, the Inhibition in series [4] turned out to be 76.9%.
Turning to `CCCCCCCC/C=C\CCCCCCCCCCCCCC(=O)NCc1ccc(O)c(OC)c1`, the Response in series [7] is on record as 0. This compound also displayed a Latency in series [2] of 6.1. Moreover, in series [4], the Inhibition is 48%.
In the case of `CCCCCCCCCCCCCCCCCC(=O)NCc1ccc(O)c(OC)c1`, the Response in series [7] is given as 0. In series [1], this compound displayed an Analgesia of 3%. Also, the Latency in series [2] turned out to be 5.9. Also, the mortality in series [5] was 0%. Besides, the Inhibition in series [4] came to 11.3%.
With `CCCCCCCCCCCCCC/C=C\CC(=O)NCc1ccc(O)c(OC)c1`, in [7], the Response is 0. For the same compound, the Latency in [2] turned out to be 7.5.
Consider `CCCCCCCC(=O)NCc1ccc(O)c(OC)c1`, for which the Latency in [2] is reported as over 51.3. For the same compound, the mortality in series [5] came out at 90%. Further, the Response in [10] is 6. The Inhibition in series [4] is recorded as 45.8%.
In series [2], `COc1cc(CNC(=O)CCCCc2ccccc2)ccc1O` registered a Latency of 12.2. Moreover, the mortality in series [5] worked out at 90%. The Inhibition in series [4] amounted to 56.4%.
`CCCC(=O)NCc1ccc(O)c(OC)c1` returned a Latency in [2] of 10.8. Further, the Response in [6] worked out at 4. Further, in series [4], the Inhibition is given as 3.2%. Further, the mortality in series [11] came out at 40%.
For the compound `CCCCCc1ccc(C(=O)NCc2ccc(O)c(OC)c2)cc1`, in series [2], the Latency was 6.9. Besides, the mortality in [5] worked out at 60%. Also, the Inhibition in series [4] was 9.3%.
Consider `CCCCCC/C=C\CCCCCCCCNC(=O)Cc1ccc(O)c(OC)c1`, for which, in series [1], the Analgesia stood at 88%.
In the case of `CCCCCCCCCC/C=C\CCCCCC(=O)NCc1ccc(O)c(OC)c1`, the mortality in series [8] is 30%. This compound gave an Analgesia in [1] of 37%. Besides, the Latency in [2] was found to be 46.1. In addition, the Inhibition in [4] was determined as 68.4%.
In series [2], `CCCCC(=O)NCc1ccc(O)c(OC)c1` returned a Latency of 9.6. Also, in [4], the Inhibition came out at 24.2%. Also, the Response in series [12] is 2. For the same compound, the mortality in [11] worked out at 60%.
Consider `COc1cc(CC(=O)NC2CCCCCCC2)ccc1O`, for which the mortality in series [8] is 80%. Also, the Analgesia in [1] came out at 4%. This compound displayed a Latency in series [2] of 34.2. In series [10], the Response came to 6. Moreover, the Inhibition in [4] came to 34.7%.
For `CCCCCCCCCNC(=O)Cc1ccc(O)c(OC)c1`, the Latency in series [2] is reported as 22.3. The mortality in series [3] is 86%. For the same compound, in series [4], the Inhibition amounted to 80.7%.
`CCCCCCCC/C=C\CCCCCCCCNC(=O)Cc1ccc(O)c(OC)c1`: the mortality in series [8] amounted to 50%. In addition, the Analgesia in series [1] was determined as 74%. This compound also registered a Latency in [2] of 27.9. Further, the Response in [9] was determined as 7. In [4], the Inhibition is on record as 95.5%.
Turning to `CCCCCCCC#CCCCCCCCCC(=O)NCc1ccc(O)c(OC)c1`, the mortality in [8] was found to be 70%. Besides, the Analgesia in [1] worked out at 15%. The Latency in series [2] is given as over 18.6. The Inhibition in series [4] is 50.3%. The Response in series [12] was determined as 2.
With `CCCCCCCCCC/C=C/CCCCCC(=O)NCc1ccc(O)c(OC)c1`, the mortality in series [8] stood at 60%. In series [1], this compound showed an Analgesia of 27%. The Latency in series [2] was 11.5. Further, the Inhibition in series [4] is recorded as 26.7%. Further, the Response in series [12] stood at 2.
Take `COc1cc(CNC(=O)CCCc2ccccc2)ccc1O`: the Latency in series [2] is 5.6. Also, the mortality in series [5] turned out to be 75%. For the same compound, the Inhibition in series [4] is 40.9%.
Turning to `CCCCCCCCCC(C)CCCCCCCC(=O)NCc1ccc(O)c(OC)c1` (stereo not drawn), in series [2], the Latency came out at 26.9. In addition, the Response in series [6] was determined as 4. Moreover, the Inhibition in [4] was found to be 88.3%. In [11], the mortality came to 40%.
Compound `CCCCCCCCCCCCNC(=O)Cc1ccc(O)c(OC)c1` had a Latency in series [2] of 5. For the same compound, in [5], the mortality is 0%. In addition, the Inhibition in [4] is on record as 55.3%.
For `CCCCCCC/C=C\CCCCCCCCCCCCC(=O)NCc1ccc(O)c(OC)c1`, the mortality in [8] was 0%. The Inhibition in series [4] was 29%.
`CCCCCCNC(=O)Cc1ccc(O)c(OC)c1` registered a Latency in series [2] of 40.7. The Inhibition in series [4] was -5.8%.
Take `CCCCCCCNC(=O)Cc1ccc(O)c(OC)c1`: the Latency in series [2] is reported as 41.1. For the same compound, the mortality in series [3] was found to be 100%. Further, in series [4], the Inhibition is recorded as 69.4%.
In the case of `C=C(CCCCCCCCC)CCCCCCCC(=O)NCc1ccc(O)c(OC)c1`, the mortality in series [8] amounted to 60%. The Analgesia in series [1] was found to be 67%. Also, the Latency in series [2] is on record as over 22.8. For the same compound, the Inhibition in [4] is 96.2%. Also, in series [12], the Response was 2.
As to `CCCCCCCC/C=C/CCCCCCCCNC(=O)Cc1ccc(O)c(OC)c1`, in [1], the Analgesia came to 95%.
As for `CCCCCCCC[C@H]1O[C@H]1CCCCCCCC(=O)NCc1ccc(O)c(OC)c1`, in series [8], the mortality stood at 40%. The Analgesia in [1] is given as 5%. The same compound gave a Latency in series [2] of 13.5. Besides, the Inhibition in series [4] was 54.5%.
On to `CCCCC/C=C\CCCCCCCCC(=O)NCc1ccc(O)c(OC)c1`, for which the mortality in [8] was 10%. The Latency in [2] is given as over 48.8. Further, the Response in series [9] came out at 7. For the same compound, the Inhibition in series [4] is reported as 79.3%.
